Only a selection was taken, and hits are over-represented in it overall.
RORa inhibitor – inhibitors of human nuclear receptor RORA | P35398 | CHO-K1 Gal4-RORA LBD luciferase reporter, luminescence | inhibition, % at 10 µM | hit rate 0.43% among 65,000 | AID 561;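 active means inhibition above the mean of all tested compounds plus 3 SD, cut at about 52% in these data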
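System: transiently transfected CHO-K1 cells, Gal4-DBD/human RORA-LBD fusion plus 5xGal4-luciferase reporter. Doses: one dose of 10 µM final. Timing: 20 h compound treatment, 37 °C. Measured by: luminescence. Evaluation: % inhibition of basal luciferase versus +RORA/-RORA DMSO controls. Benchmarks: mock-transfected cells as 100%, +RORA DMSO cells as 0%. Replicates: single test per compound.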
Each line names hits and unclear results; the compound was inactive in the other large screens.

Nc1ccc(S(=O)(=O)N2CC3CC(C2)c2cccc(=O)n2C3)cc1 (stereo not given)	none
COc1cc2nc(CN3CC=C(c4ccccc4)CC3)[nH]c(=O)c2cc1OC	RORa inhibitor 80
Cc1sc2ncn(CC(=O)NCC(=O)N3CCC4(CC3)OCCO4)c(=O)c2c1C	none
CCCNC(=O)N1C2CCC1CC(O)(c1cccnc1)C2 (stereo not given)	none
Cc1ccc(Cl)cc1-n1c(O)c(C=NCCCN2CCOCC2)c(=O)[nH]c1=O	none
O=c1[nH]c2ccccc2n1CCCN1CCC(n2c(=O)[nH]c3cc(Cl)ccc32)CC1	none
O=C(CN1C2CCC1CC(O)(c1cccnc1)C2)Nc1ccc2c(c1)OCO2 (stereo not given)	none
CCC(=NC1CC1)c1c(O)n(-c2ccc(OC)cc2)c(=O)[nH]c1=O	none
O=C(c1cc2c(s1)-c1ccccc1OC2)N1CCC2(CC1)OCCO2	none
CCn1nc(-c2cccs2)nc2c(=O)n(C)c(=O)nc1-2	RORa inhibitor 91
COc1cccc(OC)c1C1=NCC(=O)Nc2c1oc1ccc(Br)cc21	RORa inhibitor 62
COc1ccc(CC[n+]2cc(/N=C(\C)[O-])on2)cc1OC	none
CC1(C)CN=C(Nc2nc3ccccc3s2)S1	none
Cc1ccccc1-n1c(O)c(C=Nc2ccc(N(C)C)cc2)c(=O)[nH]c1=O	none
CN(C(=O)c1ccco1)C1(c2ccccc2Cl)CCCCC1=O (stereo not given)	none

From PubChem
